What was measured:
[1] = Cytotoxicity against human MGC803 cells after 48 hrs by MTT assay; assay type: functional, cell-based, MGC-803
Summary of the method: (§1)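 Tumor cells in log phase in RPMI 1640 + 10% FBS, seeded at 3×10^4 cells mL-1 and incubated 24 h (37 °C, 5% CO2). Test samples added at pre-set concentrations (6 wells each), doxorubicin as reference; 48 h exposure. MTT (2.5 mg·mL-1 in PBS) added for 4 h, formazan dissolved in DMSO, A570 read.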

[2] = Cytotoxicity against human PC3 cells after 48 hrs by MTT assay; assay type: functional, cell-based, PC-3; summary of the method: as §1
Bcap37 = test: Cytotoxicity against human Bcap37 cells after 48 hrs by MTT assay; assay type: functional, cell-based; summary of the method: as §1
HepG2 = test: Cytotoxicity against human HepG2 cells after 48 hrs by MTT assay; assay type: functional, cell-based; summary of the method: as §1
[3] = biological target: Telomerase reverse transcriptase (Homo sapiens, UniProt O14746); test: Inhibition of telomerase in human MGC-803 cells after 24 hrs by TRAP-PCR-ELISA assay; assay type: cell-based
Summary of the method: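 Cells lysed in RIPA on ice for 30 min; extract incubated with TRAP mix at 25 °C for 30 min, then 35 PCR cycles. Products hybridized to DIG probe, captured on streptavidin, detected with peroxidase anti-DIG at 490 nm; mean±SD.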

[4] = Homo sapiens, MGC-803, 48 h, read-out: IC50
[5] = Homo sapiens, PC-3, 48 h, read-out: IC50
[6] = Homo sapiens, Bcap37, 48 h, read-out: IC50
[7] = Homo sapiens, HepG2, 48 h, read-out: IC50

Sequence of Telomerase reverse transcriptase (O14746 whole entry): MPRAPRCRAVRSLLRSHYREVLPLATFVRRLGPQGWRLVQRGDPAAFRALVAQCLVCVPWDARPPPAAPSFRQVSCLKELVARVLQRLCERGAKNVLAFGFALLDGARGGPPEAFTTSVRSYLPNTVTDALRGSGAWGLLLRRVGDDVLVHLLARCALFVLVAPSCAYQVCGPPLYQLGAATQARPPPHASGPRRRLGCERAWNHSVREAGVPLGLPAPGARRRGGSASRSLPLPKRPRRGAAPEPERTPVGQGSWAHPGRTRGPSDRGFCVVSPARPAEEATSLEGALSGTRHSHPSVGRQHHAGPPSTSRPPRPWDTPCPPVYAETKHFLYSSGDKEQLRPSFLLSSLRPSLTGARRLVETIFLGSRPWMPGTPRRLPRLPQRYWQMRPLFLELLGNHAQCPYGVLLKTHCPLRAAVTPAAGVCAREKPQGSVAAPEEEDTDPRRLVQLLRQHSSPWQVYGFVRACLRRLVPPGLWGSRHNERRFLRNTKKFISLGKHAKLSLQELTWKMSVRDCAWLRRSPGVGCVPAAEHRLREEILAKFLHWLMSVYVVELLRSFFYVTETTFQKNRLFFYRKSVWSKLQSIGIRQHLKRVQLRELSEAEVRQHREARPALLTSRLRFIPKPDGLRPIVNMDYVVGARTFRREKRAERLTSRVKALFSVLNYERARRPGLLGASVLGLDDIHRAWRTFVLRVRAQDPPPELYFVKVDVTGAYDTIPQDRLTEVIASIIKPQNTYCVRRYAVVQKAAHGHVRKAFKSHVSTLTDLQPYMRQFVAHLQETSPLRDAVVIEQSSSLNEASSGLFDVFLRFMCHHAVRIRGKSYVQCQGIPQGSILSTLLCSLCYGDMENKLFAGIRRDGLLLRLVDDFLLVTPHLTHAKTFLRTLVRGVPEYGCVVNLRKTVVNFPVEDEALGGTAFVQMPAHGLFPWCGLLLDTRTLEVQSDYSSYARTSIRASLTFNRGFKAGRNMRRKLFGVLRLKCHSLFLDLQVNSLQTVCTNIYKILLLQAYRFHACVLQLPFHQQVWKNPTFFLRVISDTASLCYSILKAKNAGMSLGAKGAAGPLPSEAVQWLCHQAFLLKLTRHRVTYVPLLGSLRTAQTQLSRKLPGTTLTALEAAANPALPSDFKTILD

## CC1=NN(C(=O)c2ccc(C)cc2)C(c2cc(Br)ccc2O)C1 (stereo unspecified)
[1]; [4]
  IC50: 21 µM
[2]; [5]
  IC50: 41.2 µM
Bcap37; [6]
  IC50: 32.6 µM
HepG2; [7]
  IC50: 23.2 µM

## CC1=NN(C(=O)CN2CCSCC2)C(c2ccccc2O)C1 (stereo unspecified)
[1]; [4]
  IC50: 31.5 µM
[2]; [5]
  IC50: 29.2 µM
Bcap37; [6]
  IC50: 20.6 µM
HepG2; [7]
  IC50: 45.3 µM

## CC(C)(C)NCC(=O)N1N=C(c2cc3ccccc3oc2=O)CC1c1ccccc1 (stereo unspecified)
[1]; [4]
  IC50: 15.4 µM
[2]; [5]
  IC50: 16.4 µM
Bcap37; [6]
  IC50: 36.2 µM
HepG2; [7]
  IC50: 31.4 µM

## COc1ccc(NCC(=O)N2N=C(C)CC2c2ccccc2O)cc1 (stereo unspecified)
[1]; [4]
  IC50: 9.87 µM
[3]
  IC50: 22.3 µM
[2]; [5]
  IC50: 51.6 µM
Bcap37; [6]
  IC50: 45.5 µM
HepG2; [7]
  IC50: 39.1 µM

## CC1=NN(S(=O)(=O)c2ccc(C)cc2)C(c2cc(Br)ccc2O)C1 (stereo unspecified)
[1]; [4]
  IC50: 30.7 µM
[2]; [5]
  IC50: 33.2 µM
Bcap37; [6]
  IC50: 36.8 µM
HepG2; [7]
  IC50: 20.8 µM

## CC(=O)Oc1ccccc1C1CC(C)=NN1C(=O)CN1CCCC1 (stereo unspecified)
[1]; [4]
  IC50: 6.51 µM
[3]
  IC50: 6.3 µM
[2]; [5]
  IC50: 6.21 µM
Bcap37; [6]
  IC50: 5.21 µM
HepG2; [7]
  IC50: 5.09 µM

## COc1ccccc1C1CC(C)=NN1C(=O)CN(C(C)C)C(C)C (stereo unspecified)
[1]; [4]
  IC50: 21.5 µM
[3]
  IC50: 14.2 µM
[2]; [5]
  IC50: 5.2 µM
Bcap37; [6]
  IC50: 34.2 µM
HepG2; [7]
  IC50: 8.4 µM

## CC1=NN(C(=O)/C=C/c2ccccc2)C(c2ccccc2O)C1 (stereo unspecified)
[1]; [4]
  IC50: 39.6 µM
[2]; [5]
  IC50: 42 µM
Bcap37; bcap37
  IC50: Not Active
HepG2; [7]
  IC50: 29 µM

## CCCNCC(=O)N1N=C(c2cc3ccccc3oc2=O)CC1c1ccccc1 (stereo unspecified)
[1]; [4]
  IC50: 4.88 µM
[3]
  IC50: 9.32 µM
[2]; [5]
  IC50: 7.27 µM
Bcap37; [6]
  IC50: 25.2 µM
HepG2; [7]
  IC50: 10.8 µM

## CC1=NN(C(=O)CN2CCC(c3ccccc3)CC2)C(c2ccccc2O)C1 (stereo unspecified)
[1]; [4]
  IC50: 12.3 µM
[2]; [5]
  IC50: 20.4 µM
Bcap37; [6]
  IC50: 33.7 µM
HepG2; [7]
  IC50: 23.3 µM

## CC1=NN(S(=O)(=O)c2ccc([N+](=O)[O-])cc2)C(c2cc(Br)cc(Br)c2O)C1 (stereo unspecified)
[1]; [4]
  IC50: 40.1 µM
[2]; [5]
  IC50: 50 µM
Bcap37; bcap37
  IC50: Not Active
HepG2; hepg2
  IC50: Not Active

## Cc1ccc(S(=O)(=O)N2N=C(c3cc4ccccc4oc3=O)CC2c2ccccc2)cc1 (stereo unspecified)
[1]; [4]
  IC50: 50.2 µM
[2]; [5]
  IC50: 48.6 µM
Bcap37; [6]
  IC50: 30.3 µM
HepG2; hepg2
  IC50: Not Active

## CCNCC(=O)N1N=C(c2cc3ccccc3oc2=O)CC1c1ccccc1 (stereo unspecified)
[1]; [4]
  IC50: 26.6 µM
[3]
  IC50: 6.68 µM
[2]; [5]
  IC50: 5.58 µM
Bcap37; [6]
  IC50: 6.49 µM
HepG2; [7]
  IC50: 30.6 µM

## C=CCN(CC=C)CC(=O)N1N=C(C)CC1c1cc(Br)ccc1O (stereo unspecified)
[1]; [4]
  IC50: 10.2 µM
[3]
  IC50: 11.8 µM
[2]; [5]
  IC50: 3.09 µM
Bcap37; [6]
  IC50: 4.95 µM
HepG2; [7]
  IC50: 7.87 µM

## CCN(CC)C1CCN(CC(=O)N2N=C(c3cc4ccccc4oc3=O)CC2c2ccccc2)CC1 (stereo unspecified)
[1]; [4]
  IC50: 32.4 µM
[2]; [5]
  IC50: 26.1 µM
Bcap37; [6]
  IC50: 15.5 µM
HepG2; [7]
  IC50: 19.3 µM

## CN1CCN(CC(=O)N2N=C(c3cc4ccccc4oc3=O)CC2c2ccccc2)CC1 (stereo unspecified)
[1]; [4]
  IC50: 46.1 µM
[2]; [5]
  IC50: 25.8 µM
Bcap37; [6]
  IC50: 16.9 µM
HepG2; [7]
  IC50: 33.1 µM

## COc1cccc2c1C(=O)c1c(O)c3c(c(O)c1C2=O)C[C@@](O)(C(=O)CO)C[C@@H]3O[C@H]1C[C@H](N)[C@H](O)[C@H](C)O1 [DOXORUBICIN]
[2]; [5]
  IC50: 0.87 µM
Bcap37; [6]
  IC50: 1.12 µM
HepG2; [7]
  IC50: 1.34 µM

## CCC(=O)N1N=C(C)CC1c1cc(Br)cc(Br)c1O (stereo unspecified)
[1]; [4]
  IC50: 38.6 µM
[3]
  IC50: 18.1 µM
[2]; [5]
  IC50: 28.6 µM
Bcap37; [6]
  IC50: 40.1 µM
HepG2; [7]
  IC50: 41.4 µM

## O=C(CN1CCC(c2ccccc2)CC1)N1N=C(c2cc3ccccc3oc2=O)CC1c1ccccc1 (stereo unspecified)
[1]; mgc-803
  IC50: Not Active
[3]
  IC50: 35.7 µM
[2]; pc-3
  IC50: Not Active
Bcap37; bcap37
  IC50: Not Active
HepG2; hepg2
  IC50: Not Active

## CC(C)NCC(=O)N1N=C(c2cc3ccccc3oc2=O)CC1c1ccccc1 (stereo unspecified)
[1]; [4]
  IC50: 10.3 µM
[3]
  IC50: 3.52 µM
[2]; [5]
  IC50: 1.87 µM
Bcap37; [6]
  IC50: 2.21 µM
HepG2; [7]
  IC50: 6 µM

## CC1CCCN(CC(=O)N2N=C(c3cc4ccccc4oc3=O)CC2c2ccccc2)C1 (stereo unspecified)
[1]; mgc-803
  IC50: Not Active
[2]; [5]
  IC50: 28.3 µM
Bcap37; bcap37
  IC50: Not Active
HepG2; hepg2
  IC50: Not Active

## CC1=NN(C(=O)COc2ccc(Cl)cc2)C(c2ccccc2O)C1 (stereo unspecified)
[1]; mgc-803
  IC50: Not Active
[3]
  IC50: 54.4 µM
[2]; [5]
  IC50: 38.8 µM
Bcap37; bcap37
  IC50: Not Active
HepG2; hepg2
  IC50: Not Active

## O=C(c1ccccc1)N1N=C(c2cc3ccccc3oc2=O)CC1c1ccccc1 (stereo unspecified)
[1]; [4]
  IC50: 12.7 µM
[3]
  IC50: 8.74 µM
[2]; [5]
  IC50: 5.87 µM
Bcap37; [6]
  IC50: 32.2 µM
HepG2; [7]
  IC50: 36.6 µM

## CCCN(CCC)CC(=O)N1N=C(C)CC1c1cc(Br)ccc1O (stereo unspecified)
[1]; [4]
  IC50: 20.2 µM
[3]
  IC50: 9.94 µM
[2]; [5]
  IC50: 19 µM
Bcap37; [6]
  IC50: 15.3 µM
HepG2; [7]
  IC50: 9.81 µM

## O=C(CN1CCSCC1)N1N=C(c2cc3ccccc3oc2=O)CC1c1ccccc1 (stereo unspecified)
[1]; [4]
  IC50: 10.3 µM
[3]
  IC50: 3.3 µM
[2]; [5]
  IC50: 4 µM
Bcap37; [6]
  IC50: 8.2 µM
HepG2; [7]
  IC50: 8.96 µM

## CC1CCCCN1CC(=O)N1N=C(c2cc3ccccc3oc2=O)CC1c1ccccc1 (stereo unspecified)
[1]; mgc-803
  IC50: Not Active
[2]; [5]
  IC50: 36.3 µM
Bcap37; bcap37
  IC50: Not Active
HepG2; hepg2
  IC50: Not Active
